Data set [1] addresses Androgen receptor (Homo sapiens) (UniProt P10275). The data set is described as follows: In vivo induction of androgen receptor degradation in human VCaP cells xenografted in CB17 SCID mouse assessed as reduction in AR protein level at 12.5 mg/kg, po measured after 24 hrs by Western blotting analysis. On the set-up: scale not given: the % may be the effect or the level left.
The subject of data set [2] is LNCaP. The data set is described as follows: Induction of androgen receptor degradation in human LNCaP cells at 100 nM pretreated with thalidomide for 2 hrs followed by compound addition and 3 hrs by Western blot analysis. It counts as functional, cell-based. Conditions: time 5.0 hrs. The essentials:
(§1)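 LNCaP or VCaP cells pretreated 2 h with DMSO, ARi-12 (10 μM), thalidomide (10 μM), MG-132 (3 μM) or MLN4924 (0.5 μM), then given degrader at 100 nM for 3 h. AR measured by Western blot with GAPDH as loading control.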
(Immunoblotting shows a protein as a band on a membrane.)

Data set [3] in a line: Plasma protein binding in monkey at 1 uM after 5 hrs by equilibrium dialysis based LC-MS/MS analysis. It counts as ADME, cell-free, Macaca mulatta. Conditions: rhesus monkey. The essentials: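 Equilibrium dialysis of pooled plasma of each species spiked at 1 μM against 0.1 M sodium phosphate, pH 7.4. 5 h at 37 °C with shaking at 60 rpm. Both sides matrix-matched, ACN/IS quench, LC/MS. % bound = 100 − (buffer/plasma peak-area ratio × 100); recovery also calculated. Warfarin as reference.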
In general terms: Equilibrium dialysis compares concentrations on both sides of a semipermeable membrane.

Data set [4] is described as follows: Drug concentration in CB17 SCID mouse tumor xenografted with human VCaP cells at 12.5 mg/kg, po measured after 6 hrs by LC-MS/MS analysis. It counts as ADME, organism-based, Neoplasm. The following applies: read-out: Ct. The method, boiled down: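 SCID mice bearing one VCaP tumour each given a single oral 12.5 mg/kg dose in 100% PEG200. Plasma and tumour tissue collected at 6 and 24 h, 3 mice per time point. Values are mean ± SD.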

In data set [5] the test system is LNCaP. In words: Induction of androgen receptor degradation in human LNCaP cells at 100 nM pretreated with MG132 for 2 hrs followed by compound addition and 3 hrs by Western blot analysis. It counts as functional, cell-based. Conditions: time 5.0 hrs. The method, boiled down:
as §1

Data set [6] can be described thus: AUC(0 to t) in Beagle dog at 3 mg/kg, po measured up to 24 hrs by LC-MS/MS analysis. On the set-up: time < 24 hrs, dose 3 mg/kg, route po. The data set is classed as ADME, organism-based, Canis lupus familiaris. The following applies: in vivo. The method, boiled down: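 Male Beagle dogs dosed orally at 3 mg/kg in 90% PEG400 + 10% Cremophor.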
Another data set has as its target T1, Cytochrome P450 2C8 (Homo sapiens, UniProt P10632).
T1 sequence (P10632 whole entry): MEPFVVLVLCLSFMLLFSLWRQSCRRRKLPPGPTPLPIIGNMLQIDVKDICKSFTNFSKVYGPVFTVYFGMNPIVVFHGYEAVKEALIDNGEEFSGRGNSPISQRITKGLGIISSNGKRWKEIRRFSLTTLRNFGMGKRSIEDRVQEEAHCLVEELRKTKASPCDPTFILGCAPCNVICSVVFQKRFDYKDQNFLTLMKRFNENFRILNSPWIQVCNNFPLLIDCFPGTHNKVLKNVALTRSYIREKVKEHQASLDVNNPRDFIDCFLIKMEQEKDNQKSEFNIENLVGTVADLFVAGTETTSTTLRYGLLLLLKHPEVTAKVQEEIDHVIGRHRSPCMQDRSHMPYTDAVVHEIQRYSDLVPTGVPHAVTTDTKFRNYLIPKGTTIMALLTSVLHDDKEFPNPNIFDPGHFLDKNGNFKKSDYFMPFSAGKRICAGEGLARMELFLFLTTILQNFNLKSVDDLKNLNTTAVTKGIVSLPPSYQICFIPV
The data set is described as follows: Inhibition of CYP2C8 in human liver microsomes preincubated for 5 mins followed by NADPH addition and measured after 20 mins by LC/MS analysis. It counts as ADME, Microsome. In general terms: Microsomes from liver hold many membrane-bound enzymes, among them those of drug oxidation.

In data set [7] the test system is VCaP. The data set is described as follows: Antitumor activity against human VCaP cells xenografted in CB17 SCID mouse assessed as tumor growth inhibition at 30 mg/kg, po administered for 21 days. Conditions: 504 h, time 21 day, read-out: TGI. It counts as functional.
Data set [8] can be described thus: Drug concentration in ICR mouse plasma at 10 mg/kg, po measured after 24 hrs. It counts as ADME, organism-based. The method, boiled down:
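Mice given a single 10 mg/kg dose by oral gavage, 3 mice per time point. Plasma drug levels measured at 1, 3, 6 and 24 h; mean ± SD reported.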

Data set [9] can be described thus: Metabolic stability in rat plasma assessed as half life at 1 uM measured upto 120 mins by LC-MS/MS analysis. It counts as ADME, cell-free. The following applies: 2 h. The essentials: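 Compound at 1 μM final in pre-warmed plasma of each species, 37 °C for up to 2 h. ACN/IS quench at 0, 5, 15, 30, 60 and 120 min; LC/MS. Procaine as reference (benfluorex for rat). t1/2 = 0.693/slope of ln(fraction remaining) versus time.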

In data set [10] the test system is VCaP. The data set is described as follows: Downregulation of KLK3 gene expression in human VCaP cells incubated for 24 hrs by qRT-PCR analysis. Conditions: dose 0.03-30 nM. The data set is classed as functional, cell-based. The method, boiled down: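 LNCaP cells (RPMI 1640) or VCaP cells (DMEM Glutamax), both with 10% FBS, treated for 24 h. KLK3 mRNA measured by qRT-PCR and calculated by the comparative CT method against GAPDH and vehicle.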

Data set [11] concerns the target T2, Androgen receptor (Homo sapiens) (UniProt P10275).
T2 sequence (whole entry): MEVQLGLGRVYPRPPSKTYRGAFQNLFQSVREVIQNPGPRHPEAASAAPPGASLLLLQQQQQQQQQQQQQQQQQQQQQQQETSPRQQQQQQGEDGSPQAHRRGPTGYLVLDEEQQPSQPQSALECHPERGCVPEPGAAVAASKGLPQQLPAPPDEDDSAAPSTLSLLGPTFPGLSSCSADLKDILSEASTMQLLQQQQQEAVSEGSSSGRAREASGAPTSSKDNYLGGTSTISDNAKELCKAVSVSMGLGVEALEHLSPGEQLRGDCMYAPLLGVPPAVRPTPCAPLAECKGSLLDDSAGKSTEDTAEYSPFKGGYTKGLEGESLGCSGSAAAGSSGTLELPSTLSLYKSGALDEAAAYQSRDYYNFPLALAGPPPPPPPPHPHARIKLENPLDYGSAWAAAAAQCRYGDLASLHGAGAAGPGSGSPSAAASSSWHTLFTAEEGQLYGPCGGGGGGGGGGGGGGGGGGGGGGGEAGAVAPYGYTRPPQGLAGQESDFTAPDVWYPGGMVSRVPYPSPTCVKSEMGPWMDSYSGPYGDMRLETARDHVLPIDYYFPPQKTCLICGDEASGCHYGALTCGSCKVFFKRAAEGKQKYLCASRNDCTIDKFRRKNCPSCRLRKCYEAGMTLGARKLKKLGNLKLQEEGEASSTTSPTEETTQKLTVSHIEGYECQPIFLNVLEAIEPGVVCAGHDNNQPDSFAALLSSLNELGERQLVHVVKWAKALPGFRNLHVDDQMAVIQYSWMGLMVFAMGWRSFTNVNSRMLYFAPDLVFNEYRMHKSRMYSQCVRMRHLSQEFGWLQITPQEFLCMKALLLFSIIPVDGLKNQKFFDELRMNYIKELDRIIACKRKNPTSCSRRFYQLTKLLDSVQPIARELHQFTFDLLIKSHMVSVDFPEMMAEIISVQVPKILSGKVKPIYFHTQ
In words: Induction of androgen receptor degradation in human VCaP cells at 0.1 uM after 24 hrs by Western blotting analysis relative to control. It counts as cell-based. The method, boiled down:
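VCaP cells treated for 24 h at 10, 100 or 1000 nM. AR protein measured by Western blotting.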

Activity calls are given as the source filed them. No cut-off for these calls is given here.

By IC50 is commonly meant the point on the concentration scale where inhibition reaches its midpoint. Turning to `C[C@H]1CC2(CCN(c3ccc(C(=O)N4CCN(C5CN(c6ccc7c(c6)C(=O)N(C6CCC(=O)NC6=O)C7=O)C5)CC4)cc3)CC2)CN1c1ccc(C#N)c(Cl)c1` (some centres not stated), the Activity in [1] is greater than 95%; in the data set with VCaP [10] it was “Dose-Dependent Effect”; in data set [11], greater than 95%. Further, the outcome in the data set on LNCaP [2] and with LNCaP [5] was inactive. The molecule further returned a PPB in data set [3] of 99.2%. Also, the concentration at 6 h in [4] was 946 ng/mL. In data set [6], the AUCt worked out at 4460 ng·h/mL. At Cytochrome P450 2C8, the IC50 is greater than 10 µM. The inhibition in vivo at 30 mg/kg with VCaP [7] was 80%. This molecule showed a concentration at 24 h in data set [8] of 77 ng/mL. In data set [9], the t1/2 was greater than 2 h.

The record behind these values is ChEMBL document CHEMBL5331127, “Discovery of ARD-2051 as a Potent and Orally Efficacious Proteolysis Targeting Chimera (PROTAC) Degrader of Androgen Receptor for the Treatment of Advanced Prostate Cancer” (J Med Chem, 2023).
